Values joined by “and” are separate entries in the source; they are usually repeats but may differ in a detail not shown here. Identical values can stand only once. Like-named read-outs stand apart in the source and are kept apart here.

For data set [1] the following is noted: co-administration with itraconazole; cited from earlier work.
Data set [2] is classed as in vivo, Sprague-Dawley rats. The note with it: rats. The method, boiled down:
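Male Sprague-Dawley rats (220–260 g), acclimatised one week, fasted 12 h with free water, n=7/group. Single dose of vehicle (0.5% CMC-Na), simvastatin 2 mg/kg or itraconazole 15 mg/kg, then erlotinib 12 mg/kg in 0.5% CMC-Na by oral gavage 30 min later. Tail-vein blood taken into heparin at 0–24 h; plasma assayed by UPLC-MS/MS with tinidazole IS. Mean ± SD; ANOVA with Dunnett; Tmax by Wilcoxon signed-rank.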

Data set [3] can be described thus: Stability of erlotinib in rat plasma. Type of data set: in vitro ADME. The settings on record: various storage conditions, QC 8 and 800 ng/mL. The method, boiled down:
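Blank rat plasma spiked with erlotinib QC at 8 and 800 ng/mL, five replicates per level. Held at room temperature 4 h, at −80°C for 60 days, or through 3 freeze-thaw cycles; processed samples held 4°C 24 h. Acetonitrile-tinidazole protein precipitation, then UPLC-MS/MS against a 5–1000 ng/mL 1/x²-weighted curve. Accuracy taken as measured/theoretical concentration ×100%.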

For data set [4] the following is noted: after oral administration; cited from earlier work.
A further data set has as its system CYP3A4. The settings on record: human microsomes and cDNA expressed human CYP enzymes; cited from earlier work.
The conditions of data set [5]: cited from earlier work.
The conditions of data set [6]: with ketoconazole (CYP3A4 inhibitor); cited from earlier work.
The conditions of data set [7]: with flavoured water; cited from earlier work.
The conditions of data set [8]: with itraconazole, humans; cited from earlier work.
For data set [9] the following is noted: with itraconazole, rats; cited from earlier work.
[10] abbreviates: itraconazole group vs erlotinib alone group, P<0.05.
Setting [11] is: itraconazole group vs erlotinib alone group, not significant.
Setting [12] is: simvastatin group vs erlotinib alone group, P>0.05.

On to `N#CC1(c2ccc(NC(=O)c3cccnc3NCc3ccncc3)cc2)CCCC1` [apatinib], for which the “reduction of CL/F of apatinib” value in data set [1] is 40%.
As to `C#Cc1cccc(Nc2ncnc3cc(OCCOC)c(OCCOC)cc23)c1` [Erlotinib, erlotinib], in [2] (15 mg/kg itraconazole with 12 mg/kg erlotinib vs erlotinib alone, P<0.05), the “increase of AUC” value was 32.3%. In addition, in data set [2] (setting [10]), the “decrease of CL/F” value is ~24.24% and 24.2%; the “increase of AUC0-t” value was “approximately 32.32%”; the “increase of AUC0-∞” value was roughly 32.29%; the “increase of Cmax” value was ~33.54% and 33.5%. Besides, in data set [2] (setting [11]), the “decrease of Vz/F” value is recorded as “approximately 19.30%” and the “increase of t1/2” value is listed as roughly 5.33%. Further, in [2] (itraconazole group, P<0.05), the “AUC0-t, fold higher than erlotinib alone group” value is given as “approximately 1.32 fold”; the “AUC0-∞, fold higher than erlotinib alone group” value is recorded as “approximately 1.32 fold”; the “Cmax, fold higher than erlotinib alone group” value is listed as roughly 1.34 fold. Also, in data set [2] (setting [12]), the “decrease of CL/F” value was “approximately 6.06%”, the “increase of AUC0-∞” value is listed as roughly 9.50%, the “increase of Cmax” value is listed as roughly 3.80% and the “increase of Vz/F” value is reported as roughly 1.16%. Moreover, the “increase of t1/2” value in data set [2] (setting [12]) is on record as roughly 7.56%. Also, the “Accuracy over all stability conditions” value in data set [3] was 87.56–112.17%. The “eliminated via urine and feces route” value in data set [4] is on record as 91%. Also, the “share of metabolism by CYP3A4” value in the data set on CYP3A4 is recorded as 70%. The “reduction of AUC of erlotinib” value in [5] (combined with tamoxifen vs single administration) is 54%. In addition, in [6], the “increase of AUC of erlotinib” value is on record as 86% and the “increase of Cmax of erlotinib” value is 102%. For the same compound, in [7], the “increase of AUC of erlotinib” value is on record as 200% and the “increase of Cmax of erlotinib” value was 95%.
For the compound `CCc1nc(C(N)=O)c(Nc2ccc(N3CCC(N4CCN(C)CC4)CC3)c(OC)c2)nc1NC1CCOCC1` [gilteritinib], the “increase of exposure of gilteritinib” value was 2.2 fold in data set [8] and 1.4 fold in data set [9].
For the compound `CC/C(=C(\c1ccccc1)c1ccc(OCCN(C)C)cc1)c1ccccc1` [tamoxifen], in data set [5] (combined with erlotinib vs single administration), the “increase of Cmax of tamoxifen” value is given as 46%.

(Values after publication PMC10590554 (Drug Design, Development and Therapy, 2023).)
